Assay results from different studies.
Target: Phosphatidylinositol 3-kinase catalytic subunit type 3 (PIK3C3, Homo sapiens, UniProt Q8NEB9)

CC1=C(C#N)C(c2ccc3c(c2)c(NC(=O)c2ccccc2C)nn3C)C(C#N)=C(C)N1 — remaining binding (cell-free assay; competition with immobilised ligand; 1 µM): 87%
C[C@@H](c1ccc(-n2cnc3c(N)ncnc32)cc1)N1CCc2nn(C)c(Cc3ccccc3)c2C1=O — remaining binding (binding; competition with immobilised ligand; 0.1 µM): 76%
CN(C)CC#Cc1ccc(OCCCc2sc(N3CCc4cccc(C(=O)Nc5nc6ccccc6s5)c4C3)nc2C(=O)O)c(F)c1 — remaining binding (cell-free assay; competition with immobilised ligand; 1 µM): 100%
Cc1cnc(Nc2ccc(C(=O)N3CCC(N4CCCC4)CC3)cc2)nc1-c1cc2ccccc2s1 — remaining binding (binding; competition with immobilised ligand; 1 µM): 14%
Cc1cc(-n2nc(Cc3cc(F)cc(C(F)(F)F)c3)nc2C)ccc1C(N)=O — remaining binding (cell-free assay; competition with immobilised ligand; 1 µM): 100%
O=C(Nc1c[nH]nc1C(=O)NC1CCNCC1)c1cc(F)cc(F)c1 — remaining binding (binding; competition with immobilised ligand; 1 µM): 90%
Cc1cnn2ncc(-c3ccnc(N(C)C)n3)c2c1 — remaining binding (binding; 1 µM): 87%
c1cncc(-c2cccc(Nc3nccc(NC4CCCCC4)n3)c2)c1 — remaining binding (binding; competition with immobilised ligand; 10 µM): 21%
O=C(c1ccc(Nc2nccc(-c3cc4ccccc4s3)n2)cc1)N1CCC(N2CCCC2)CC1 — remaining binding (binding; competition with immobilised ligand; 1 µM): 4.9%
CN(c1nccc(-c2cnn3ncccc23)n1)C1CC1 — remaining binding (binding; 1 µM): 100%
Cc1c(NC(=O)c2cc(C(N)=O)nc3cc(F)ccc23)c(C(F)(F)F)nn1Cc1ccc(C(C)(C)C)cc1 — remaining binding (cell-free assay; competition with immobilised ligand; 1 µM): 100%
CN(C)c1nccc(-c2cnc3ncccn23)n1 — remaining binding (binding; 1 µM): 48%
COc1ncc2cc3ccccc3nc2c1C#N — remaining binding (cell-free assay; competition with immobilised ligand; 5 µM): 92%
COc1cnc(Nc2cccc(S(N)(=O)=O)c2)nc1N1CCN(c2ccccc2)C(=O)C1 — remaining binding (binding; competition with immobilised ligand; 1 µM): 64%
c1ccc(N2CCN(Cc3nc4ccccc4[nH]3)CC2)nc1 — remaining binding (cell-free assay; competition with immobilised ligand; 1 µM): 100%
COc1ccnn2ncc(-c3ccnc(N(C)C)n3)c12 — remaining binding (binding; 1 µM): 96%
O=C(NCCCN1CCOCC1)c1ccc(Nc2ncc(Cl)c(-c3ccc(Cl)s3)n2)cc1 — remaining binding (binding; competition with immobilised ligand; 1 µM): 33%
C[C@@H]1CCN(c2nccc(-c3cnn4ncccc34)n2)C1 — remaining binding (binding; 1 µM): 70%
CNC(=O)[C@@H]1CC[C@@H](n2c(-c3ccc4cnccc4c3)nc3ccc(C(=O)NCc4cccc(C(N)=O)c4)cc32)C1 — remaining binding (binding; competition with immobilised ligand; 1 µM): 7.2%
O=C(O)[C@@H]1[C@@H](Cn2nnc3ccccc3c2=O)CC[C@H]1C(=O)c1ccc(OCCC2CCOCC2)cc1 — remaining binding (cell-free assay; competition with immobilised ligand; 1 µM): 96%
N[C@H]1CCN(c2nccc(-c3cnn4ncccc34)n2)C1 — remaining binding (binding; 1 µM): 77%
